Assay results gathered from unrelated publications.
Target: Protein-tyrosine kinase 2-beta (PTK2B, Homo sapiens, UniProt Q14289)

SMILES | test | setting | remaining binding [%]
COc1cnc(Nc2cccc(S(N)(=O)=O)c2)nc1N1CCN(c2ccccc2)CC1 | binding, competition with immobilised ligand | 1 µM | 89
C[C@H]1CCN(c2nccc(-c3cnn4ncccc34)n2)C1 | binding | 1 µM | 100
O=C(O)[C@H]1[C@H](Cn2nnc3ccccc3c2=O)CC[C@@H]1C(=O)c1ccc(OCCC2CCOCC2)cc1 | cell-free assay, competition with immobilised ligand | 1 µM | 75
N[C@@H]1CCN(c2nccc(-c3cnn4ncccc34)n2)C1 | binding | 1 µM | 100
O=C(c1ccc(Nc2ncc(Cl)c(-c3cc4ccccc4s3)n2)cc1)N1CCC(N2CCCC2)CC1 | binding, competition with immobilised ligand | 1 µM | 40
CN(C)c1nccc(-c2cnn3ncccc23)n1 | binding | 1 µM | 87
O=C(c1ccc(Nc2ncc(Cl)c(-c3ccc(Cl)s3)n2)cc1)N1CCC(N2CCCC2)CC1 | binding, competition with immobilised ligand | 1 µM | 49
CC(=O)c1c(NS(C)(=O)=O)c2cc(-c3ccc(Cl)cc3)c(-c3ccc(Cl)cc3Cl)nc2n(C)c1=O | cell-free assay, competition with immobilised ligand | 1 µM | 100
C=CC(=O)N1CCC(C(=O)NCC(=O)N2CCN(c3nc(-c4cnc(N)nc4C(F)F)nc(N4CCOCC4)n3)CC2)CC1 | binding, competition with immobilised ligand | 1 µM | 100
COc1ccnn2ncc(-c3ccnc(N(C)C)n3)c12 | binding | 1 µM | 100
CO[C@H]1CC[C@H](CNc2ccc(S(=O)(=O)NC(=O)c3ccc(N4CCN(CC5=C(c6ccc(Cl)cc6)CC(C)(C)CC5)CC4)cc3Oc3cnc4[nH]ccc4c3)cc2[N+](=O)[O-])CC1 | cell-free assay, competition with immobilised ligand | 1 µM | 87
COc1cnc(Nc2cccc(S(N)(=O)=O)c2)nc1N1CCN(c2ccccc2)C(=O)C1 | binding, competition with immobilised ligand | 1 µM | 100
Cc1c[nH]c2nccc(Oc3c(F)cc(Nc4cc(Cl)nc(N)n4)cc3F)c12 | cell-free assay, competition with immobilised ligand | 0.1 µM | 90
O=C(NCCCN1CCOCC1)c1ccc(Nc2nccc(-c3cc4ccccc4s3)n2)cc1 | binding, competition with immobilised ligand | 1 µM | 64
CC1CCCN1c1nccc(-c2cnn3ncccc23)n1 (stereo not drawn) | binding | 1 µM | 100
Cn1cc(Cl)c2c(Oc3c(F)cc(Nc4cc(Cl)nc(N)n4)cc3F)ccnc21 | cell-free assay, competition with immobilised ligand | 0.1 µM | 100
C[C@@H](c1ccc(-n2cnc3c(N)ncnc32)cc1)N1CCc2nn(C)c(Cc3ccccc3)c2C1=O | binding, competition with immobilised ligand | 0.1 µM | 95
CN(c1nccc(-c2cnn3ncccc23)n1)C1CC1 | binding | 1 µM | 100
NS(=O)(=O)c1cc(NC(=O)C2(c3ccccc3Cl)CC2)ccc1Oc1cccc(Cl)c1 | cell-free assay, competition with immobilised ligand | 1 µM | 91
FC(F)(F)Oc1cccc(-c2cnc3ccc(-c4ccncc4)nn23)c1 | cell-free assay, competition with immobilised ligand | 5 µM | 76
O=C(NCC1CCOCC1)c1n[nH]cc1NC(=O)c1c(F)cccc1F | binding, competition with immobilised ligand | 1 µM | 100
